These results are taken from PubChem BioAssay.

Structures are written as SMILES. A number with no mark means an inactive call. Records with an inconclusive call do not appear. Calls of active or inactive are those of the source.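 How the source made its calls, unless noted: active means viability increase at or above a cutoff of the median across tested compounds plus 3 SD (cut at about 8.5% in these data, passing the limit was not always enough); inconclusive means some gains above the cutoff, reason not given; inactive means the rest.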

Assay [1] is described as follows: OD615 S. cerevisiae growth inhibition, permissive medium, pilot counter-assay, permissive growth control for S. cerevisiae lifespan shortening project (AID 705;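 active means growth inhibition above 25% in both replicates, a cutoff set 3 SD above the mean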). Particulars: OD615, 24 h, at 10 µM, hits give high values. A digest of the protocol:
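System: Engineered DeaD yeast | Buffer or medium: SC raffinose/galactose permissive medium | Incubation: Cells pre-grown 4 h, then 24 h compound exposure, 30 °C humidified | Measured by: Absorbance (optical density) at 615 nm | Read-out: Reduction in yeast growth (OD615)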

Assay [2] in a line: Restrictive medium S. cerevisiae growth inhibition, OD615, pilot screen of yeast lifespan reduction project, restrictive growth control (AID 706;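 active means growth inhibition above a set limit, 3 SD over mean compound inhibition, in both replicates, cut at about 43% in these data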;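 further: modified DeaD lifespan yeast strain shifted to restrictive glucose medium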). Particulars: OD615, 48 h, at 10 µM, hits give high values. A digest of the protocol: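 Material: modified S. cerevisiae; Medium: glucose-based CSMM-D restrictive medium; Compound dosing: one concentration, 10 µM final, 0.25% DMSO; Incubation: 48 h compound exposure at 30 °C; Measured by: OD615.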

Assay [3] in a line: viability gain of MRP-1-high H69AR cells under doxorubicin, pilot screen, MRP-1 activator project, CellTiter-Glo, duplicate (AID 807).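 Further: compound pretreatment 18-22 h then 72 h combined with doxorubicin; 0% = doxorubicin alone and 100% = vehicle without doxorubicin.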 Conditions: H69AR viability with doxorubicin, CellTiter-Glo luminescence; at 10 µM; hits give high values. A general note: Cellular ATP, detected with luciferase, serves as a proxy for viable cell number.
The nature of assay [4]: growth suppression of beta-catenin knockout HCT116, pilot screen, human colon tumor cells (AID 823;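 active means cell viability at or below a set limit in both duplicate runs, the limit being the all-compound median minus 4 SD, cut at about 23% in these data, passing the limit was not always enough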;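 further: 0% = wells killed by 20 µM Hyamine and 100% = untreated DMSO cell wells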). Conditions: CellTiter-Glo, 60 h, at 10 µM, hits give low values.
Assay [5] is described as follows: growth suppression of PTEN-deleted HCT116, pilot screen, cell-based, HCT116 clonal line, CellTiter-Glo (AID 824;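 active means viability at or below 27.92% in each of two runs, the all-compound median minus 4 SD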;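 further: 0% = 20 µM Hyamine control and 100% = vehicle cell control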). Conditions: 60 h, at 10 µM, hits give low values.
Assay [6] can be described thus: inhibitors of the yeast RAM network, pilot screen, dse1pr::URA3 reporter, 5-FOA selection (AID 869;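 active means inhibition over a set limit, the all-compound mean plus 3 SD, in both replicate runs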;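 further: 0% = DMSO wells with no growth and 100% = 10 µM 1-NA-PP1 with full growth; RAM network block rescues cells from 5-FOA so hits raise OD615 growth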). Conditions: S. cerevisiae dse1pr::URA3 5-FOA growth, OD615, 2 d; at 10 µM; hits give high values; strain carries analog-sensitive mutant Cbk1 kinase.

The term viability denotes a read-out of living cells in per cent, often relative to untreated cells. A word on the inhibition: it is the change of the read-out against control, counted positive when it falls. Consider `CCN1CCN(CC(=O)Nc2ccc(Cl)c(Cl)c2)C(=O)C1=O`, for which the growth inhibition in assay [1] was 3.48%; in assay [2], -8.29%. Moreover, in assay [3], the viability increase is -0.65%. Also, the viability was 102% in assay [4] and 97.7% in assay [5]. Further, the inhibition in assay [6] is 0.63%.
Turning to `O=C(Cn1c(=O)sc2ccccc21)NCc1ccccn1`, the results for the growth inhibition in assay [1] and in assay [2] were 1.44% and -6.78%, respectively. The viability increase in assay [3] was -1.78%. Moreover, the viability is 104% in assay [4] and 93.4% in assay [5]. The inhibition in assay [6] was 1.19%.
Regarding `CC(C)Oc1ccc(NC(=O)Oc2ccccc2)cc1`, the growth inhibition was -4.28% in assay [1] and -8.55% in assay [2]. Further, in assay [3], the viability increase is -0.53%. Besides, the viability in assay [4] is 97.4%; in assay [5], 96.8%. Further, the inhibition in assay [6] was 2.38%.
For the molecule `CCCCn1c(Oc2ccc(C(=O)OC)cc2)nc2c1c(=O)n(C)c(=O)n2C`, the growth inhibition in assay [1] is -10.3%; in assay [2] it was -3.88%. Also, the viability increase in assay [3] is -2.52%. Further, the viability in assay [4] and in assay [5] was 84.1% throughout. In assay [6], the inhibition is 0.085%.
On to `Oc1ccccc1C(=S)N1CCCCC1`, for which the figures for the growth inhibition in assay [1] and in assay [2] were 8.11% and 23.6%, respectively. In addition, the viability increase in assay [3] was -2.83%. Moreover, the viability in assay [4] was 94.7%; in assay [5], 89.8%. Besides, the inhibition in assay [6] was 2.25%.
On to `COc1ccc(NC(=O)c2nnn(Cc3ccc(SC)cc3)c2N)c(OC)c1`, for which the growth inhibition is -1.88% in assay [1] and -10.7% in assay [2]. For the same molecule, in assay [3], the viability increase is -0.11%. Also, the viability is 100% in assay [4] and 93.1% in assay [5]. Moreover, the inhibition in assay [6] was 4.42%.
As to `Clc1ccc(Cc2nnc(-c3cccs3)o2)cc1`, the growth inhibition in assay [1] is -0.04%; in assay [2], 5.1%. Also, the viability increase in assay [3] is 4.43%. Also, the viability is 106% in assay [4] and 95.9% in assay [5]. For the same molecule, the inhibition in assay [6] is 0.935%.
As for `Cn1c(SCc2ccccc2Cl)nnc1-c1cnccn1`, the growth inhibition in assay [1] is -2.59%; in assay [2], -7.88%. Further, the viability increase in assay [3] was -1.15%. The viability in assay [4] is 103%; in assay [5], 102%. Besides, the inhibition in assay [6] was 2.44%.
`C=CCSc1nnc2c(n1)OC=Nc1ccccc1-2`: the growth inhibition in assay [1] is -4.68%; in assay [2], 29.7%. Moreover, in assay [3], the viability increase was 2.06%. Further, the values for the viability in assay [4] and in assay [5] were 97.9% and 101%, respectively. In addition, the inhibition in assay [6] was 3.17%.
On to `CCN1CCN(CC(=O)Nc2cccc(C)c2)C(=O)C1=O`, for which the growth inhibition in assay [1] is -9.91%; in assay [2], -0.21%. Besides, in assay [3], the viability increase was -1.01%. Besides, the viability was 99.6% in assay [4] and 95.6% in assay [5]. Further, the inhibition in assay [6] is 1.27%.
Take `COc1cc(Cl)c(S(=O)(=O)N2CCN(Cc3ccc4c(c3)OCO4)CC2)cc1Cl`: the growth inhibition in assay [1] was -9.75%; in assay [2] it was -4.02%. The viability increase in assay [3] was -2.17%. The viability in assay [4] is 84.2%; in assay [5], 82.2%. In assay [6], the inhibition was 1.04%.
Consider `COc1ccc2cc(CCNC(=O)c3ccc(Br)o3)c(=O)[nH]c2c1`, for which the results for the growth inhibition in assay [1] and in assay [2] were -10.1% and -17%, respectively. For the same molecule, in assay [3], the viability increase is -2.65%. Also, the values for the viability in assay [4] and in assay [5] were 95.9% and 90.3%, respectively. In addition, the inhibition in assay [6] was 1.84%.
Take `COc1ccc(OC)c(NC(=O)C2CCC(CNc3c(N4CCC(C)CC4)c(=O)c3=O)CC2)c1` (stereo not given): the growth inhibition was -5.59% in assay [1] and -11.5% in assay [2]. For the same molecule, the viability increase in assay [3] was -4.93%. The viability in assay [4] is 70.8%; in assay [5], 70.1%. For the same molecule, the inhibition in assay [6] is 0.96%.
Take `COC(=O)c1ccc(CSc2ccc3nnc(-c4cccc(F)c4)n3n2)o1`: the figures for the growth inhibition in assay [1] and in assay [2] were 6.12% and 49% (active), respectively. The viability increase in assay [3] was -3.24%. The viability was 87.9% in assay [4] and 91.4% in assay [5]. The inhibition in assay [6] is -0.025%.
For `O=c1c2ccccc2nc(N2CCN(c3ccccc3)CC2)n1Cc1ccccc1`, the growth inhibition in assay [1] is -18.7%; in assay [2], -8.96%. Also, the viability increase in assay [3] is -6.05%. Besides, the values for the viability in assay [4] and in assay [5] were 66.3% and 72.8%, respectively. In addition, the inhibition in assay [6] is 1.27%.
With `CCOc1ccc(CN2CCNC(=O)C2CC(=O)OC)cc1` (stereo not given), the growth inhibition was 0.415% in assay [1] and -7.59% in assay [2]. For the same molecule, in assay [3], the viability increase was -0.51%. Also, the results for the viability in assay [4] and in assay [5] were 98.7% and 102%, respectively. In assay [6], the inhibition is 1.59%.
For the molecule `Cc1c(C(=O)O)nn(-c2ccccc2)c(=O)c1C#N`, the growth inhibition is -15.2% in assay [1] and 5.62% in assay [2]. In addition, in assay [3], the viability increase was 0.49%. In addition, the viability in assay [4] is 98.4%; in assay [5], 102%. Besides, the inhibition in assay [6] was 1.46%.
`Nc1ccc(S(=O)(=O)N2CCCc3ccccc32)cc1`: the growth inhibition in assay [1] is -18.7%; in assay [2], -24%. For the same molecule, in assay [3], the viability increase is -3.42%. Also, the viability in assay [4] and in assay [5] was 83% in each case. For the same molecule, in assay [6], the inhibition was 1.49%.
In the case of `Cc1cccc(C)c1OCc1nnc(SCC(=O)Nc2nccs2)o1`, the growth inhibition was -0.12% in assay [1] and 0.57% in assay [2]. For the same molecule, the viability increase in assay [3] was -1.15%. Also, the results for the viability in assay [4] and in assay [5] were 94% and 87.4%, respectively. Further, the inhibition in assay [6] is 2.88%.
In the case of `Cc1cccc(-c2noc(CN(C(=O)c3c(-c4ccccc4Cl)noc3C)C(C)C)n2)c1`, the growth inhibition in assay [1] was -13.9%; in assay [2], -13%. Further, the viability increase in assay [3] is -3.28%. Moreover, the viability in assay [4] was 44.3%; in assay [5], 49.4%. Besides, the inhibition in assay [6] is 0.585%.
